Experimental data reported in ChEMBL document CHEMBL2321753, “Synthesis and biological evaluation of radioiodinated quinacrine-based derivatives for SPECT imaging of Aβ plaques” (Eur J Med Chem, 2013).
Each block holds one compound with its values, some of them ahead of it.

Legend:
Brain [1] = test: Biodistribution in ddY mouse brain at 0.1 to 0.4 uCi, iv after 30 mins by gamma counting; format: ADME, organism-based; settings: in vivo, 0.5 h
How it was run: (§1)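 [125I]ligand (0.1–0.4 µCi) in 100 µL PBS (pH 7.4) containing 30 µL DMSO, injected into the tail vein of ddY mice (5 weeks, 22–25 g). Mice sacrificed at 2, 10, 30 and 60 min. Organs removed, weighed and gamma-counted. Values are % injected dose per gram, except stomach as % dose per organ. Mean (SD) of 3–6 mice per time point.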

Blood [2] = test: Biodistribution in ddY mouse blood at 0.1 to 0.4 uCi, iv after 60 mins by gamma counting; format: ADME, organism-based; settings: in vivo, 1 h; how it was run: as §1
Brain [3] = test: Biodistribution in ddY mouse brain at 0.1 to 0.4 uCi, iv after 10 mins by gamma counting; format: ADME, organism-based; settings: in vivo; how it was run: as §1
Blood [4] = test: Biodistribution in ddY mouse blood at 0.1 to 0.4 uCi, iv after 2 mins by gamma counting; format: ADME, organism-based; settings: in vivo; how it was run: as §1
Stomach [5] = test: Biodistribution in ddY mouse stomach assessed per organ at 0.1 to 0.4 uCi, iv after 60 mins by gamma counting; format: ADME, organism-based; settings: in vivo, 1 h; how it was run: as §1
Intestine [6] = test: Biodistribution in ddY mouse intestine at 0.1 to 0.4 uCi, iv after 60 mins by gamma counting; format: ADME, organism-based; settings: in vivo, 1 h; how it was run: as §1
Lung [7] = test: Biodistribution in ddY mouse lung at 0.1 to 0.4 uCi, iv after 30 mins by gamma counting; format: ADME, organism-based; settings: in vivo, 0.5 h; how it was run: as §1
Stomach [8] = test: Biodistribution in ddY mouse stomach assessed per organ at 0.1 to 0.4 uCi, iv after 2 mins by gamma counting; format: ADME, organism-based; settings: in vivo; how it was run: as §1
Lung [9] = test: Biodistribution in ddY mouse lung at 0.1 to 0.4 uCi, iv after 2 mins by gamma counting; format: ADME, organism-based; settings: in vivo; how it was run: as §1
Kidney [10] = test: Biodistribution in ddY mouse kidney at 0.1 to 0.4 uCi, iv after 60 mins by gamma counting; format: ADME, organism-based; settings: in vivo, 1 h; how it was run: as §1
Liver [11] = test: Biodistribution in ddY mouse liver at 0.1 to 0.4 uCi, iv after 2 mins by gamma counting; format: ADME, organism-based; settings: in vivo; how it was run: as §1
[12] = n-octanol-sodium phosphate buffer partition co-efficient, log D of the compound at pH 7.4 by shake flask method; format: physicochemical
How it was run: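 Shake-flask partition between n-octanol and sodium phosphate buffer, pH 7.4, shaken 10 min at room temperature, then centrifuged. Weighed 0.5 mL samples of each layer counted. log D from the ratio of cpm per gram of octanol to cpm per gram of buffer; n = 3.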

Intestine [13] = test: Biodistribution in ddY mouse intestine at 0.1 to 0.4 uCi, iv after 2 mins by gamma counting; format: ADME, organism-based; settings: in vivo; how it was run: as §1
Brain [14] = test: Biodistribution in ddY mouse brain at 0.1 to 0.4 uCi, iv after 60 mins by gamma counting; format: ADME, organism-based; settings: in vivo, 1 h; how it was run: as §1
Kidney [15] = test: Biodistribution in ddY mouse kidney at 0.1 to 0.4 uCi, iv after 30 mins by gamma counting; format: ADME, organism-based; settings: in vivo, 0.5 h; how it was run: as §1
Heart [16] = test: Biodistribution in ddY mouse heart at 0.1 to 0.4 uCi, iv after 60 mins by gamma counting; format: ADME, organism-based; settings: in vivo, 1 h; how it was run: as §1
Kidney [17] = test: Biodistribution in ddY mouse kidney at 0.1 to 0.4 uCi, iv after 2 mins by gamma counting; format: ADME, organism-based; settings: in vivo; how it was run: as §1
Lung [18] = test: Biodistribution in ddY mouse lung at 0.1 to 0.4 uCi, iv after 10 mins by gamma counting; format: ADME, organism-based; settings: in vivo; how it was run: as §1
Pancreas [19] = test: Biodistribution in ddY mouse pancreas at 0.1 to 0.4 uCi, iv after 10 mins by gamma counting; format: ADME, organism-based; settings: in vivo; how it was run: as §1
Spleen [20] = test: Biodistribution in ddY mouse spleen at 0.1 to 0.4 uCi, iv after 2 mins by gamma counting; format: ADME, organism-based; settings: in vivo; how it was run: as §1
Blood [21] = test: Biodistribution in ddY mouse blood at 0.1 to 0.4 uCi, iv after 30 mins by gamma counting; format: ADME, organism-based; settings: in vivo, 0.5 h; how it was run: as §1
Heart [22] = test: Biodistribution in ddY mouse heart at 0.1 to 0.4 uCi, iv after 10 mins by gamma counting; format: ADME, organism-based; settings: in vivo; how it was run: as §1
Pancreas [23] = test: Biodistribution in ddY mouse pancreas at 0.1 to 0.4 uCi, iv after 30 mins by gamma counting; format: ADME, organism-based; settings: in vivo, 0.5 h; how it was run: as §1
Liver [24] = test: Biodistribution in ddY mouse liver at 0.1 to 0.4 uCi, iv after 10 mins by gamma counting; format: ADME, organism-based; settings: in vivo; how it was run: as §1
Liver [25] = test: Biodistribution in ddY mouse liver at 0.1 to 0.4 uCi, iv after 60 mins by gamma counting; format: ADME, organism-based; settings: in vivo, 1 h; how it was run: as §1
Brain [26] = test: Biodistribution in ddY mouse brain at 0.1 to 0.4 uCi, iv after 2 mins by gamma counting; format: ADME, organism-based; settings: in vivo; how it was run: as §1
Lung [27] = test: Biodistribution in ddY mouse lung at 0.1 to 0.4 uCi, iv after 60 mins by gamma counting; format: ADME, organism-based; settings: in vivo, 1 h; how it was run: as §1
Intestine [28] = test: Biodistribution in ddY mouse intestine at 0.1 to 0.4 uCi, iv after 10 mins by gamma counting; format: ADME, organism-based; settings: in vivo; how it was run: as §1
Liver [29] = test: Biodistribution in ddY mouse liver at 0.1 to 0.4 uCi, iv after 30 mins by gamma counting; format: ADME, organism-based; settings: in vivo, 0.5 h; how it was run: as §1
Heart [30] = test: Biodistribution in ddY mouse heart at 0.1 to 0.4 uCi, iv after 30 mins by gamma counting; format: ADME, organism-based; settings: in vivo, 0.5 h; how it was run: as §1
Intestine [31] = test: Biodistribution in ddY mouse intestine at 0.1 to 0.4 uCi, iv after 30 mins by gamma counting; format: ADME, organism-based; settings: in vivo, 0.5 h; how it was run: as §1
Stomach [32] = test: Biodistribution in ddY mouse stomach assessed per organ at 0.1 to 0.4 uCi, iv after 30 mins by gamma counting; format: ADME, organism-based; settings: in vivo, 0.5 h; how it was run: as §1
Stomach [33] = test: Biodistribution in ddY mouse stomach assessed per organ at 0.1 to 0.4 uCi, iv after 10 mins by gamma counting; format: ADME, organism-based; settings: in vivo; how it was run: as §1
Spleen [34] = test: Biodistribution in ddY mouse spleen at 0.1 to 0.4 uCi, iv after 30 mins by gamma counting; format: ADME, organism-based; settings: in vivo, 0.5 h; how it was run: as §1
Pancreas [35] = test: Biodistribution in ddY mouse pancreas at 0.1 to 0.4 uCi, iv after 60 mins by gamma counting; format: ADME, organism-based; settings: in vivo, 1 h; how it was run: as §1
Heart [36] = test: Biodistribution in ddY mouse heart at 0.1 to 0.4 uCi, iv after 2 mins by gamma counting; format: ADME, organism-based; settings: in vivo; how it was run: as §1
Spleen [37] = test: Biodistribution in ddY mouse spleen at 0.1 to 0.4 uCi, iv after 60 mins by gamma counting; format: ADME, organism-based; settings: in vivo, 1 h; how it was run: as §1
Blood [38] = test: Biodistribution in ddY mouse blood at 0.1 to 0.4 uCi, iv after 10 mins by gamma counting; format: ADME, organism-based; settings: in vivo; how it was run: as §1
Spleen [39] = test: Biodistribution in ddY mouse spleen at 0.1 to 0.4 uCi, iv after 10 mins by gamma counting; format: ADME, organism-based; settings: in vivo; how it was run: as §1
Pancreas [40] = test: Biodistribution in ddY mouse pancreas at 0.1 to 0.4 uCi, iv after 2 mins by gamma counting; format: ADME, organism-based; settings: in vivo; how it was run: as §1
Kidney [41] = test: Biodistribution in ddY mouse kidney at 0.1 to 0.4 uCi, iv after 10 mins by gamma counting; format: ADME, organism-based; settings: in vivo; how it was run: as §1
[42] = molecular target: Amyloid-beta precursor protein (Homo sapiens, UniProt P05067); test: Displacement of [125I]IMPY from amyloid beta (1 to 42) (unknown origin) after 3 hrs by gamma counting
How it was run: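 Filtered through GF/B filters and bound radioactivity gamma-counted. IC50 from displacement curves of three independent experiments; Ki calculated with the Cheng–Prusoff equation.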

Sequence of Amyloid-beta precursor protein (P05067 whole entry): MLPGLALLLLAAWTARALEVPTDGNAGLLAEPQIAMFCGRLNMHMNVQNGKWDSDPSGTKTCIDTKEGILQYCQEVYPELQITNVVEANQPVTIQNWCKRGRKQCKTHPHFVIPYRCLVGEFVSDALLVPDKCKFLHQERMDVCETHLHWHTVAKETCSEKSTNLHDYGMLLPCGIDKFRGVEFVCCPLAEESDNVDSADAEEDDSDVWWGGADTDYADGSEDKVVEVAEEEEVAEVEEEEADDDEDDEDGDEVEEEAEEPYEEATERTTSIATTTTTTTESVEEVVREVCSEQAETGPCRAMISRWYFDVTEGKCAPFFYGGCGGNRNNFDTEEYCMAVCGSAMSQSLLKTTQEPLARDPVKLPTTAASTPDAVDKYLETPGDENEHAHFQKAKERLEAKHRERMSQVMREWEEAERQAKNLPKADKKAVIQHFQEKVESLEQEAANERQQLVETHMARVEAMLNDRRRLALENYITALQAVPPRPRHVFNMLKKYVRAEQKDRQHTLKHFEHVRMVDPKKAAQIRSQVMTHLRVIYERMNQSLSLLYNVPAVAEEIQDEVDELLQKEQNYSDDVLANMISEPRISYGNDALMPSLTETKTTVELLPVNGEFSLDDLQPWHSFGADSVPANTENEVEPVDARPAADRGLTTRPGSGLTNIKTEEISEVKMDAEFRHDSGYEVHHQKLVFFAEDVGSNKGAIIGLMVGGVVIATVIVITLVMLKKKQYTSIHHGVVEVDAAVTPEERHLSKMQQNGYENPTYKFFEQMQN

Drug uptake (Brain [1]): 1.27 % ID/g
Drug uptake (Blood [2]): 0.49 % ID/g
Drug uptake (Brain [3]): 3.16 % ID/g
Drug uptake (Blood [4]): 1.15 % ID/g
Drug uptake (Stomach [5]): 1.74 %ID
Drug uptake (Intestine [6]): 11.2 % ID/g
Drug uptake (Lung [7]): 5.04 % ID/g
Drug uptake (Stomach [8]): 0.99 %ID
Drug uptake (Lung [9]): 9.91 % ID/g
Drug uptake (Kidney [10]): 3.58 % ID/g
Drug uptake (Liver [11]): 6.24 % ID/g
logD [12]: 2.13
Drug uptake (Intestine [13]): 1.86 % ID/g
Drug uptake (Brain [14]): 0.19 % ID/g
Drug uptake (Kidney [15]): 12.64 % ID/g
Drug uptake (Heart [16]): 0.49 % ID/g
Drug uptake (Kidney [17]): 9.81 % ID/g
Drug uptake (Lung [18]): 14.29 % ID/g
Drug uptake (Pancreas [19]): 11.52 % ID/g
Drug uptake (Spleen [20]): 4.7 % ID/g
Drug uptake (Blood [21]): 1.46 % ID/g
Drug uptake (Heart [22]): 4.57 % ID/g
Drug uptake (Pancreas [23]): 4.98 % ID/g
Drug uptake (Liver [24]): 14.79 % ID/g
Drug uptake (Liver [25]): 2.84 % ID/g
Drug uptake (Brain [26]): 1.35 % ID/g
Drug uptake (Lung [27]): 1.4 % ID/g
Drug uptake (Intestine [28]): 14.19 % ID/g
Drug uptake (Liver [29]): 8.4 % ID/g
Drug uptake (Heart [30]): 2.26 % ID/g
Drug uptake (Intestine [31]): 17.49 % ID/g
Drug uptake (Stomach [32]): 6.66 %ID
Drug uptake (Stomach [33]): 6.58 %ID
Drug uptake (Spleen [34]): 10.6 % ID/g
Drug uptake (Pancreas [35]): 0.76 % ID/g
Drug uptake (Heart [36]): 4.46 % ID/g
Drug uptake (Spleen [37]): 3.28 % ID/g
Drug uptake (Blood [38]): 2.09 % ID/g
Drug uptake (Spleen [39]): 14.65 % ID/g
Drug uptake (Pancreas [40]): 4.34 % ID/g
Drug uptake (Kidney [41]): 22.51 % ID/g
Structure (SMILES): COc1ccc2nc3cc([125I])ccc3c(N)c2c1

Ki [42]: 13.8 nM
Structure (SMILES): CNc1c2ccc(I)cc2nc2ccc(OC)cc12
